Reference: ChEMBL document CHEMBL4184311, “Design, synthesis, and evaluation of simple phenol amides as ERRγ agonists” (Bioorg Med Chem Lett, 2018)
The source made the active and inactive calls. No cut-off for these calls is given here.

Key:
[1] = Half life in rat liver microsomes at 1 uM in presence of NADPH by LC-MS/MS analysis; assay type: ADME, microsome
[2] = biological target: T1, Steroid hormone receptor ERR1 (Homo sapiens) (UniProt P11474); test: Agonist activity at alphaHis-SUMO-tagged ERRalpha-LBD (unknown origin) assessed as decrease in RIP140 peptide recruitment by TR-FRET assay
T1 sequence (whole entry): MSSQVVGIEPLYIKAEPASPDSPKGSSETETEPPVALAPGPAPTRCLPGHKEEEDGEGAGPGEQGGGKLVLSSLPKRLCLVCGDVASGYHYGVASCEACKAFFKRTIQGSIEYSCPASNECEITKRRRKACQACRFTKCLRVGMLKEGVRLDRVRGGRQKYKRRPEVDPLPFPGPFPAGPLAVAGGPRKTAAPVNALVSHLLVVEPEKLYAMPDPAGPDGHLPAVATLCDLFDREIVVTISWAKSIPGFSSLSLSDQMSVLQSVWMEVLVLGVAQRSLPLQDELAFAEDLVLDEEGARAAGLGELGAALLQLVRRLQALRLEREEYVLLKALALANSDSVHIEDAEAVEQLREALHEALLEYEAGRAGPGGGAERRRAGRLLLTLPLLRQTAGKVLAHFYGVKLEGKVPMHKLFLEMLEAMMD
Procedure, shortened: (§1)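 Terbium/fluorescein TR-FRET read-out: excitation 340 nm, emission 520 nm (fluorescein) and 490 nm (terbium). The 520/490 nm ratio is expressed as fold change over a DMSO-only control and plotted against concentration to give EC50.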

[3] = Half life in mouse liver microsomes at 1 uM in presence of NADPH by LC-MS/MS analysis; assay type: ADME, microsome
[4] = biological target: T2, Estrogen-related receptor gamma (Homo sapiens, UniProt P62508); test: Agonist activity at human N-terminal alphaHis-SUMO-tagged ERRgamma-LBD (229 to 458 residues) expressed in Escherichia coli BL21 gold (DE3) cells assessed as decrease in RIP140 peptide recruitment after 2 hrs by TR-FRET assay; conditions: read-out: EC50
T2 sequence (P62508 whole entry): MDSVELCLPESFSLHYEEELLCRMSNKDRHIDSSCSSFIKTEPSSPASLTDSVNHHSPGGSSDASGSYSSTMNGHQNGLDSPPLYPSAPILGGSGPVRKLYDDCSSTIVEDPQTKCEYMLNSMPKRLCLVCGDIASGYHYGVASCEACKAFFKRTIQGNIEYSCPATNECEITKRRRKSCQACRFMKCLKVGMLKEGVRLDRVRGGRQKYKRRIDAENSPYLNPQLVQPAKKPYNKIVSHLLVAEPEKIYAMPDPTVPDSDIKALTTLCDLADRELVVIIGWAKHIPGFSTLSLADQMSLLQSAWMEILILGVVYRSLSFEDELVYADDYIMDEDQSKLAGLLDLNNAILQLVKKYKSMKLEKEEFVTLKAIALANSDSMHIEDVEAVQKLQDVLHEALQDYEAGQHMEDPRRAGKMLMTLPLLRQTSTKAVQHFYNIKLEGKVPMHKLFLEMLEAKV
Procedure, shortened: (§2)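 Terbium/fluorescein TR-FRET read-out: excitation 340 nm, emission 520 nm (fluorescein) and 490 nm (terbium). The 520/490 nm ratio is expressed as fold change over a DMSO-only control. Values are the arithmetic mean of at least two separate runs.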

[5] = biological target: T3, Steroid hormone receptor ERR2 (Homo sapiens, UniProt O95718); test: Agonist activity at alphaHis-SUMO-tagged ERRbeta-LBD (unknown origin) assessed as decrease in RIP140 peptide recruitment by TR-FRET assay; procedure, shortened: as §1
T3 sequence (O95718 whole entry): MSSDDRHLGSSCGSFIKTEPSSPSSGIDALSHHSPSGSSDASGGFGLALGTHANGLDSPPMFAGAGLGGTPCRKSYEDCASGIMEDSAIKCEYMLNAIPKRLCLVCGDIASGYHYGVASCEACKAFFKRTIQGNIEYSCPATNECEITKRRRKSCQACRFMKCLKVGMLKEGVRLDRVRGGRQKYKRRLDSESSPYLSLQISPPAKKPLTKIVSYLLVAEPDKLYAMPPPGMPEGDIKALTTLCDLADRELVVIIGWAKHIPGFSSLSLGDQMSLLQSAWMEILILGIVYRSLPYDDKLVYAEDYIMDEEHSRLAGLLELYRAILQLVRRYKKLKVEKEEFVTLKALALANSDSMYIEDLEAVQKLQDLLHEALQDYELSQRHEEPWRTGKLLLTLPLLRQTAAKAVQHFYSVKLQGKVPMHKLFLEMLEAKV

[6] = Half life in human liver microsomes at 1 uM in presence of NADPH by LC-MS/MS analysis; assay type: ADME, microsome
[7] = biological target: T2, Estrogen-related receptor gamma; test: Inverse agonist activity at human N-terminal alphaHis-SUMO-tagged ERRgamma-LBD (229 to 458 residues) expressed in Escherichia coli BL21 gold (DE3) cells assessed as decrease in RIP140 peptide recruitment after 2 hrs by TR-FRET assay; procedure, shortened: as §2
Homo sapiens = organism: Homo sapiens; test: Selectivity ratio of EC50 for alphaHis-SUMO-tagged ERRbeta-LBD (unknown origin) to EC50 for human N-terminal alphaHis-SUMO-tagged ERRgamma-LBD (229 to 458 residues) expressed in Escherichia coli BL21 gold (DE3) cells
[8] = biological target: T2, Estrogen-related receptor gamma; test: Agonist activity at Gal4 fused ERRgamma-LBD (unknown origin) expressed in HEK293T cells after 20 hrs by UAS-luciferase reporter gene assay; assay type: cell-based
Procedure, shortened: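 HEK293T cells carrying Gal4-ERRγ fusion with UAS-luciferase reporter; compounds run as concentration-response curves; counterscreened in parallel against Gal4-VP16::UAS-Luc to flag non-specific activation.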

[9] = biological target: T2, Estrogen-related receptor gamma; test: Partial agonist activity at human N-terminal alphaHis-SUMO-tagged ERRgamma-LBD (229 to 458 residues) expressed in Escherichia coli BL21 gold (DE3) cells assessed as increase in RIP140 peptide recruitment after 2 hrs by TR-FRET assay

| Structure (SMILES) | t1/2 [1] [min] | Activity [2] | t1/2 [3] [min] | EC50 [4] [nM] | EC50 [5] [nM] | t1/2 [6] [min] | EC50 [7] [nM] | EC50 [8] [nM] | EC50 [9] [nM] | Ratio EC50 (Homo sapiens) |
| --- | --- | --- | --- | --- | --- | --- | --- | --- | --- | --- |
| CCN(CC)c1ccc(CCNC(=O)c2ccc(O)cc2)cc1 | 3.9 | inactive | 2.2 | 390 | 630 | 3.1 | – | – | – | – |
| CC(C)(C)c1ccc(CCNC(=O)c2ccccc2O)cc1 | – | – | – | – | – | – | 2900 | – | – | – |
| CC(C)(C)c1ccc(CCNC(=O)Cc2ccc(O)cc2)cc1 | – | inactive | – | 950 | 2700 | – | – | – | – | – |
| CC(C)(C)c1ccc(CCNC(=O)c2ccc(O)cc2)cc1 | 1.6 | inactive | 3.3 | 700 | 90 | 6.8 | – | 4700 | – | 7 to 8 |

Further lines, with some results ahead:

| t1/2 [1] [min] | Activity [2] | t1/2 [3] [min] | EC50 [4] [nM] | EC50 [5] [nM] | t1/2 [6] [min] | EC50 [7] [nM] | EC50 [8] [nM] | EC50 [9] [nM] | Structure (SMILES) | Ratio EC50 (Homo sapiens) |
| --- | --- | --- | --- | --- | --- | --- | --- | --- | --- | --- |
| 1.1 | – | 1.2 | 950 | 31 | 2.9 | – | – | – | CC(C)(C)c1ccc(CCNC(=O)c2ccc(O)cc2Cl)cc1 | 30 to 40 |
| 1.5 | – | 1.5 | 760 | 20 | 3.6 | – | – | – | Cc1cc(O)ccc1C(=O)NCCc1ccc(C(C)(C)C)cc1 | 30 to 40 |
| – | – | – | – | 45 | – | – | – | 300 | CC(C)(C)c1ccc(CCNC(=O)c2ccc(O)cc2N)cc1 | 7 to 8 |
